Measured values gathered from unrelated publications.
Lines come from different studies, so protocols differ.
Target: Mitogen-activated protein kinase kinase kinase kinase 3 (MAP4K3, Homo sapiens, UniProt Q8IVH8)
Residues used in one study (Q8IVH8 1-894): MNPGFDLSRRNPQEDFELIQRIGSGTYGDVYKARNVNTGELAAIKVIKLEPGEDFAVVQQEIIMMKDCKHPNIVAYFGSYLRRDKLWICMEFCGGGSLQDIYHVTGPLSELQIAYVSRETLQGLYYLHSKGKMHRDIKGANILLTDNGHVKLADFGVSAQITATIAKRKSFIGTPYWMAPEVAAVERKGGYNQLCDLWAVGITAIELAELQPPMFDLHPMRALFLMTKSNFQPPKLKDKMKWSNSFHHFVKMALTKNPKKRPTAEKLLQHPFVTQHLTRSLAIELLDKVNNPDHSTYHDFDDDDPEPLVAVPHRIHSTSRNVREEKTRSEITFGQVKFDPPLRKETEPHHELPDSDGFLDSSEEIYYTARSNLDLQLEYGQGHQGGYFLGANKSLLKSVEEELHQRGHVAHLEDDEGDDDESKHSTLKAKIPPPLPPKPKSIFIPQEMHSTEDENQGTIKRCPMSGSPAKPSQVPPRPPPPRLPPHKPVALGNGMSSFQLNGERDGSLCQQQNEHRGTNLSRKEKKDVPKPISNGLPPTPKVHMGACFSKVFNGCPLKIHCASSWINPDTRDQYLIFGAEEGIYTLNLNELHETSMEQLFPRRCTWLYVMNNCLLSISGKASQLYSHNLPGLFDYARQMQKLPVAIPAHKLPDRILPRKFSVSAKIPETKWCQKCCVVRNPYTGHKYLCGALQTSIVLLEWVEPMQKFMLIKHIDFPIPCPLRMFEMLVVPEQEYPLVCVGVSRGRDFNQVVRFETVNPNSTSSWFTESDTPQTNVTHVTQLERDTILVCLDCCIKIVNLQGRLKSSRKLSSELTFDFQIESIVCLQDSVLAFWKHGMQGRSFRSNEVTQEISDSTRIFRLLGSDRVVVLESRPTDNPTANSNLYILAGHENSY

SMILES	observed	technique	tested at	remaining binding
O=C(c1ccc(Nc2ncc(Cl)c(-c3cc4ccccc4s3)n2)cc1)N1CCC(N2CCCC2)CC1	binding	competition with immobilised ligand	1 µM	40%
Cc1c(C(=O)O)cc(-c2ccc(C3CCNCC3)cc2)c2ccc(-c3ccc(C(F)(F)F)cc3)cc12	binding	competition with immobilised ligand	1 µM	100%
C[C@H]1CCN(c2nccc(-c3cnn4ncccc34)n2)C1	binding		1 µM	100%
O=C(NCCCN1CCOCC1)c1ccc(Nc2nccc(-c3cc4ccccc4s3)n2)cc1	binding	competition with immobilised ligand	1 µM	65%
c1cncc(-c2cccc(Nc3nccc(NC4CCCCC4)n3)c2)c1	binding	competition with immobilised ligand	10 µM	83%
Cc1cnn2ncc(-c3ccnc(N(C)C)n3)c2c1	binding		1 µM	100%
Cc1cnc(Nc2ccc(C(=O)N3CCC(N4CCCC4)CC3)cc2)nc1-c1cc2ccccc2s1	binding	competition with immobilised ligand	1 µM	50%
N[C@@H]1CCN(c2nccc(-c3cnn4ncccc34)n2)C1	binding		1 µM	76%
CCN1CCN(Cc2ccc(C(=O)Nc3ccc(C)c(Oc4ccc5c(c4)CC(=O)N5)c3)cc2C(F)(F)F)CC1	binding	competition with immobilised ligand	1 µM	76%
FC(F)(F)Oc1cccc(-c2cnc3ccc(-c4ccncc4)nn23)c1	cell-free assay	competition with immobilised ligand	5 µM	86%
CC(C)(O)c1cncc(-c2nc3ccc(F)cc3n2C2CC2)c1	cell-free assay	competition with immobilised ligand	1 µM	100%
CNC(=O)[C@@H]1CC[C@@H](n2c(-c3ccc4cnccc4c3)nc3ccc(C(=O)NCc4cccc(C(N)=O)c4)cc32)C1	binding	competition with immobilised ligand	1 µM	100%
NS(=O)(=O)c1cc(NC(=O)Cc2ccccc2)ccc1Oc1cccc(Cl)c1	cell-free assay	competition with immobilised ligand	1 µM	100%
CN(C)c1nccc(-c2cnc3ncccn23)n1	binding		1 µM	100%
O=C(N1CCS(=O)(=O)CC1)N1C[C@H](c2ccc(OC(F)(F)F)cc2)C[C@H](c2nc(C3CC3)no2)C1	cell-free assay	competition with immobilised ligand	1 µM	100%
c1cnn2ncc(-c3ccnc(N4CCC45COC5)n3)c2c1	binding		1 µM	88%
Nc1cnc(N2CCc3cc(S(=O)(=O)Nc4c(F)cc(Cl)cc4F)cc(N4CCCC4=O)c32)nc1	cell-free assay	competition with immobilised ligand	1 µM	93%
COc1ccnn2ncc(-c3ccnc(N(C)C)n3)c12	binding		1 µM	100%
CC1=C(C#N)[C@@H](c2ccc3[nH]nc(C)c3c2)C(C#N)=C(c2ccc(Cl)cc2)N1	cell-free assay	competition with immobilised ligand	1 µM	100%
O=C(Nc1c[nH]nc1C(=O)NC1CCNCC1)c1cc(F)cc(F)c1	binding	competition with immobilised ligand	1 µM	74%
